In publication PMC6626068 (Journal of Advanced Research, 2019):
Read-outs that look alike come from different tables or passages of the source.

Experiments:
Format in all cases: cell-based
[1] = system: HeLa; experiment: MTT cytotoxicity assay, HeLa cells; settings: 72 h; for IC50: read-out: IC50 (μM) HeLa
Procedure, shortened: (§1)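 Cells were grown in DMEM with 10% FBS and 1% penicillin/streptomycin at 37 °C under 5% CO₂, then seeded at 1 × 10⁴ cells/well. After 24 h they received the test compound at 0, 2.5, 5, 10, 20 and 40 μM for 72 h, with doxorubicin as positive control. MTT (5 mg/mL stock) was added for 4 h, formazan dissolved in DMSO for 10 min, A570 read, and IC50 calculated.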

[2] = system: HepG2; experiment: MTT cytotoxicity assay, HepG2 cells; settings: read-out: IC50 (μM) HepG2
Procedure, shortened: as §1

[3] = system: MCF-7; experiment: MTT cytotoxicity assay, MCF-7 cells; settings: for IC50: read-out: IC50 (μM) MCF-7
Procedure, shortened: as §1

[4] = system: HCT-116; experiment: MTT cytotoxicity assay, HCT-116 cells; settings: read-out: IC50 (μM) HCT-116
Procedure, shortened: as §1

[5] = system: MDA-MB-231; experiment: MTT cytotoxicity assay, MDA-MB-231 cells; settings: read-out: IC50 (μM) MDA-MB-231
Procedure, shortened: as §1

[6] = system: HUVEC; experiment: MTT cytotoxicity assay, normal cell line HUVEC; settings: 72 h, read-out: IC50 (μM) HUVEC
[7] = system: HeLa cells; experiment: Annexin V/PI double staining flow cytometry, HeLa; settings: 1 μM, 48 h (positive control)
[8] = system: MCF-7 cells; experiment: Annexin V/PI double staining flow cytometry, MCF-7; settings: MCF-7, 1 μM, 48 h (positive control)
[9] = system: GFP-LC3-HeLa cells; experiment: Autophagy detection using GFP-LC3 expression in HeLa cells; settings: 25 μM, 24 h, observation control
Procedure, shortened: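 HeLa cells stably expressing GFP-LC3, grown in 24-well plates, were exposed to the test compound for 24 h, either at 10 μM for screening or at 2.5, 5, 10 and 20 μM. Chloroquine phosphate at 25 μM served as the observation control. GFP-LC3 puncta were imaged by fluorescence microscopy, and dots per cell were counted.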

| Molecule | IC50 ([1]; Homo sapiens) [µM] | IC50 ([2]; Homo sapiens, HepG2, 72 h) [µM] | IC50 ([3]; Homo sapiens, MCF7, 72 h) [µM] | IC50 ([4]; Homo sapiens, HCT-116, 72 h) [µM] | IC50 ([5]; Homo sapiens, MDA-MB-231, 72 h) [µM] | IC50 ([6]; Homo sapiens, HUVEC) [µM] | further results |
| --- | --- | --- | --- | --- | --- | --- | --- |
| COc1cc(OC)c(-c2coc3c(CC=C(C)C)c(OC)c(OC)cc3c2=O)cc1OC [Compound 4, 8-(γ, γ-dimethylallyl)-6,7,2′,4′,5′-pentamethoxyisoflavone] | 7.86 ± 1.21 | 8.74 ± 0.83 | 18.5 ± 0.51 | 8.61 ± 0.72 | 15.8 ± 2.15 | > 50 | growth inhibition of HeLa cells (primary screening) ([1]; 50 μM, MTT): most active; growth inhibition of MCF-7 cells (primary screening) ([3]; 50 μM, 72 h, MTT): most active |
| COc1cc2c(c(OC)c1OC)-c1ccc(OC)c(=O)cc1[C@@H](NC(C)=O)CC2 [Colchicine, colchicine] | – | – | – | – | – | – | apoptosis rate (early + late apoptotic cells) [7]: 45.62%; apoptosis rate (early + late apoptotic cells) [8]: 38.01% |
| COc1cc(-c2coc3c(CC=C(C)C)c(OC)c(OC)c(O)c3c2=O)c(OC)cc1O [Compound 5, 8-(γ, γ-dimethylallyl)-5,4′-dihydroxy-6,7,2′,5′-tetramethoxyisoflavone] | 35.7 ± 3.91 | 31.6 ± 2.06 | 35.1 ± 1.44 | 25.9 ± 0.85 | 27.6 ± 4.54 | > 50 | – |
| CCN(CC)CCCC(C)Nc1ccnc2cc(Cl)ccc12 (centres unmarked) [chloroquine phosphate] | – | – | – | – | – | – | GFP-LC3 dots (autophagosomes) [9]: obvious increase in the GFP-LC3 dots |
| COc1cccc2c1C(=O)c1c(O)c3c(c(O)c1C2=O)C[C@@](O)(C(=O)CO)C[C@@H]3O[C@H]1C[C@H](N)[C@H](O)[C@H](C)O1 [Doxorubicin, reference compound] | 0.03 ± 0.001 | 0.02 ± 0.002 | 0.02 ± 0.003 | 0.03 ± 0.003 | 0.03 ± 0.002 | 0.04 ± 0.005 | – |
| 3,9-dihydroxypterocarp-6a-en [Compound 17] | – | – | – | – | – | – | IC50 ([1]; MTT, means ± SEM (n = 3)): 36.1 ± 7.34 µM; IC50 ([2]; MTT, 72 h, means ± SEM (n = 3)): 34.2 ± 1.87 µM; IC50 ([3]; MTT, 72 h, means ± SEM (n = 3)): 30.3 ± 1.32 µM; IC50 ([4]; MTT, 72 h, means ± SEM (n = 3)): 39.7 ± 2.06 µM; IC50 ([5]; MTT, 72 h, means ± SEM (n = 3)): 36.8 ± 5.61 µM; IC50 ([6]; normal cell line, MTT, compounds at 50 μM, means ± SEM (n = 3)): > 50 µM |
